Screening results (PubChem)
Sampled rows, rich in hits. Any-hit rate of the full collection: about 2.1%.
CCR6 antagonist = blocks CCL20-driven beta-arrestin recruitment at human CCR6. inhibition, % at 20 µM. AID 493098. CHO-K1 CCR6 PathHunter beta-arrestin, luminescence, CCL20-stimulated. actives 0.49% (n = 340,000). P51684;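 active means compounds whose inhibition of the agonist-driven luminescence signal at 20 µM reaches about 50%, limit read from the data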;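 further: cells stimulated with CCL20 at 14 nM final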
m5-HT2A agonist = mouse HTR2A agonism via beta-arrestin recruitment; P35363; activation, % at 7.6 µM; CHO-K1 mHTR2A beta-arrestin complementation, luminescence; percent of 30 µM serotonin response; actives 0.66% (n = 360,000);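 active means activation above a run cutoff, the mean activation of all tested compounds plus 3 SD, cut at about 14% in these data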
EBI2 block = EBI2 (human) antagonism; EBI2 beta-arrestin recruitment, luminescence, 7a,25-OHC stimulated; inhibition, % at 5 µM; actives 0.81% (n = 360,000); AID 651636; in the data active means inhibition above about 38%;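 further: enzyme fragment complementation signal reports receptor beta-arrestin coupling in cells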
Target sequence (P32249 whole entry, looked up, the tested form may be a part): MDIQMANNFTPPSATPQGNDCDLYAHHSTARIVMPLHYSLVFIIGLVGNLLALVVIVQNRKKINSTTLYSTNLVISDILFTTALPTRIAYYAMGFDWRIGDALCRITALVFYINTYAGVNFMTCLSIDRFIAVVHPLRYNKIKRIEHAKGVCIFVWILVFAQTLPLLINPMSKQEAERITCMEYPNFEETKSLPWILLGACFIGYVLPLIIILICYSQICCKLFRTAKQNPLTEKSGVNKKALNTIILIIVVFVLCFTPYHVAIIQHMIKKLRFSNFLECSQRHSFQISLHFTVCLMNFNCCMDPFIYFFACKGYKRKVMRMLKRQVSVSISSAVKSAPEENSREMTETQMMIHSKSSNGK
APJ antagonist = antagonists of human APJ apelin receptor; AID 2521; inhibition, % at 20 µM; actives 0.32% (n = 330,000); P35414; CHO-K1 APJ beta-arrestin complementation, luminescence;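 active means inhibition above about 40% at 20 µM, limit read from the data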;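 further: cells challenged with 10 nM apelin-13 agonist together with compound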
CXCR6 block = blocks human CXCR6 beta-arrestin recruitment; AID 602244; CHO-K1 PathHunter CXCR6 beta-arrestin, luminescence; inhibition, % at 20 µM; O00574; actives 0.36% (n = 360,000); in the data active means inhibition above about 34%, passing the limit was not always enough;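 further: antagonist mode with CXCL16 agonist at 10 nM final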
Target sequence (O00574 whole entry, looked up): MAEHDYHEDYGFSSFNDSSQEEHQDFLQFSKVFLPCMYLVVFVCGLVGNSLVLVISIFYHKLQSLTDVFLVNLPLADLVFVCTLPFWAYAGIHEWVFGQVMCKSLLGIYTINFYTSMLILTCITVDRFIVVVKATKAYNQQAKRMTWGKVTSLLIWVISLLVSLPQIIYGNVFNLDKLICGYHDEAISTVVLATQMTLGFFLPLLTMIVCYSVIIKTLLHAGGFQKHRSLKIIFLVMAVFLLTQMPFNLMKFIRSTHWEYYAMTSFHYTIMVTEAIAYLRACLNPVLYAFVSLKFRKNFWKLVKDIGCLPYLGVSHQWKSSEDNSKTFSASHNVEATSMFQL
APJ ag = activates the human apelin receptor APJ; actives 0.11% (n = 330,000); activation, % at 20 µM; P35414; CHO-K1 APJ PathHunter beta-arrestin, luminescence; 0% DMSO wells, 100% apelin;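 active means activation more than six SD over the plate average, tested at 20 µM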
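Test system – PathHunter CHO-K1 APJ (AGTRL-1) beta-arrestin reporter cells · Input – 1000 cells/well · Compound – single test compound dose, 20 µM final, 1% DMSO · Times – compound stimulation 90 min at 25 °C, detection 60 min · Technique – beta-gal luminescence · Read-out basis – APJ–arrestin association signal · Control set – negative DMSO alone, positive Apelin-13 at 10 nM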
MOR ag counter = OPRM1 agonism in mouse HTR2A counterscreen; AID 624380; activation, % at 9.3 µM; U2OS OPRM1 beta-arrestin PathHunter, luminescence; DMSO 0%, DAMGO 9.3 µM 100%; actives 5.3% (n = 2,300); shares compounds with m5-HT2A agonist;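 active means mean activation above the mean of DMSO-only wells plus 3 SD, cut at about 0.5% in these data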
m5-HT2A ag conf = mouse HTR2A agonism confirmed; shares compounds with m5-HT2A agonist; CHO-K1 PathHunter beta-arrestin recruitment, luminescence; DMSO 0%, 30 µM serotonin 100%; activation, % at 7.6 µM; actives 19% (n = 2,300);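 active means mean activation across triplicates above the hit threshold derived in the original primary screen, cut at about 15% in these data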
Large screens that a line does not name were inactive (follow-up assays come after a bar, where shown).

COc1cc(C(C)=O)ccc1Oc1cnccn1	none
O=C(NNC(=O)C1CC=CCC1)c1ccccc1Br (centres undefined)	none
Cc1cc(C)cc(Cn2cc(CN3CC(N4CCN(Cc5ccccc5F)CC4)CS3(=O)=O)nn2)c1 (centres undefined)	m5-HT2A agonist 14.9 (no result: CCR6 antagonist, APJ antagonist, APJ ag) | MOR ag counter inactive | m5-HT2A ag conf inactive
C=CCn1c(-c2ccc(Cl)cc2)cnc1SC(C)C(N)=O (centres undefined)	none
CCCC(=O)Nc1ccc(NC(=O)C2CC2)cn1	none
Cc1oc2ccc(O)c(CN3CCOCC3)c2c1C(C)O (centres undefined)	none
Cc1cccc(-c2noc(Cc3ccc(Cl)cc3)n2)c1	none
C=CCn1c(N)c(C(=O)Nc2cccc(C)c2)c2nc3ccccc3nc21	m5-HT2A agonist 20 | MOR ag counter inactive | m5-HT2A ag conf inactive
Cc1nn(C)c(Cl)c1CN1CCN(C2CCCC2)C(CCO)C1 (centres undefined)	m5-HT2A agonist 24 | MOR ag counter inactive | m5-HT2A ag conf inactive
COC(=O)C1=C(CS(=O)(=O)c2cc(Cl)ccc2OC)NC(=O)NC1c1ccc(O)c(OC)c1 (centres undefined)	m5-HT2A agonist 14.7 | MOR ag counter inactive | m5-HT2A ag conf inactive
NS(=O)(=O)c1ccc(NC(=O)COC(=O)C2CC(=O)N(Cc3ccccc3)C2)cc1 (centres undefined)	m5-HT2A agonist 15.7 | MOR ag counter inactive | m5-HT2A ag conf inactive
CC(C)(CC(=O)O)CC(=O)NCc1c(Cl)cccc1Sc1ccc(Cl)cc1	m5-HT2A agonist 15 | MOR ag counter inactive | m5-HT2A ag conf inactive
Cc1cc(OC(=O)c2cccc(C(F)(F)F)c2)c([N+](=O)[O-])c(=O)[nH]1	none
CS(=O)(=O)c1ccc2nc(NC(=O)Nc3ccc(Cl)c(Cl)c3)sc2c1	none
COc1cc(OC)c2c(-c3ccccc3)cc(=O)oc2c1C(CCN1CCN(c2ccccc2)CC1)c1ccc(N(C)C)cc1 (centres undefined)	m5-HT2A agonist 17 | MOR ag counter inactive | m5-HT2A ag conf 22
Cc1ccc(OCCNC(=O)[C@H]2O[C@@H](n3ccc(N)nc3=O)[C@H](O)[C@@H]2O)cc1C	none (no result: CCR6 antagonist, APJ antagonist, APJ ag)
Cn1c(=O)c2c(nc(N/N=C/c3ccc(OC(=O)c4ccco4)cc3)n2Cc2ccc(F)cc2)n(C)c1=O	none
CC1(C)CC(=O)C(=Cc2cn(-c3ccccc3)nc2-c2ccccc2)C(=O)C1	none
CCOC(=O)Cc1csc(NC(=O)/C=C\c2ccccc2)n1	none
COc1ccc(C)c2sc(N(CCCN(C)C)C(=O)c3ccc4c(c3)OCCO4)nc12	m5-HT2A agonist 20.9 | MOR ag counter inactive | m5-HT2A ag conf inactive
CCN(CC(=O)Nc1ccc(OC)cc1)C(=O)C1CC(=O)N(Cc2ccccc2)C1 (centres undefined)	m5-HT2A agonist 16.2 (no result: CCR6 antagonist, APJ antagonist, APJ ag) | MOR ag counter inactive | m5-HT2A ag conf inactive
Cc1ccc(NC(=O)C2CCN(S(=O)(=O)c3ccc4c(c3)NC(=O)C(C)S4)CC2)cc1C (centres undefined)	none
CC(C)C[C@H]1C(=O)N2CCC[C@H]2[C@]2(O)O[C@](NC(=O)[C@@H]3C=C4c5cccc6[nH]c(Br)c(c56)CC4N(C)C3)(C(C)C)C(=O)N12 (some centres undefined)	m5-HT2A agonist 40.5, EBI2 block 89.3 | MOR ag counter inactive | m5-HT2A ag conf 126.9
O=C(CCl)N1CCN(S(=O)(=O)c2ccc3ccccc3c2)CC1	none
COc1ccccc1C(=O)N/N=C(\C)CC(=O)Nc1ccc(Nc2ccccc2)cc1	none
CCOc1ccc(NC(=O)CCN2CCN(S(=O)(=O)c3ccc(F)cc3)CC2)cc1	none
CC(=O)Nc1ccc(NCCc2cccs2)cc1	none (no result: CCR6 antagonist, APJ antagonist, APJ ag)
Cc1ccc(O)c(NC(=O)c2cc3nc4c(c(C(F)(F)F)n3n2)CCc2ccccc2-4)c1	m5-HT2A agonist 15.8 | MOR ag counter inactive | m5-HT2A ag conf inactive
COCCC(=O)Nc1ccc2c(c1)CN(C(=O)CSC)CC2	none
COc1ccccc1CC(=O)Nc1cc(C)on1	none (no result: CCR6 antagonist, APJ antagonist, APJ ag)
Cc1oc(C(C)(C)C)cc1C(=O)N1CCN(c2ncccc2C(F)(F)F)CC1	none
C(=C\c1ccccc1)/CN1CCN(C(c2nnnn2C2CCCCC2)C2CC2)CC1 (centres undefined)	none (no result: CCR6 antagonist, APJ antagonist, APJ ag)
CCOC(=O)C1=CCN(Cc2ccccc2)CC1	m5-HT2A agonist 18.6 | MOR ag counter inactive | m5-HT2A ag conf 80.1
COc1ccc(CN2CCN(C(=O)c3ccco3)CC2)cc1OCc1ccccc1	m5-HT2A agonist 19.5 | MOR ag counter inactive | m5-HT2A ag conf 74.2
COc1ccc(CC(=O)Nc2ccc(-c3noc(-c4ccccc4OC)n3)cc2)cc1	m5-HT2A agonist 18 | MOR ag counter 3.0 | m5-HT2A ag conf inactive
O=C(C1CC(=O)N(c2ccc3c(c2)OCCO3)C1)N1CCN(S(=O)(=O)c2ccccc2F)CC1 (centres undefined)	m5-HT2A agonist 18 (no result: APJ antagonist, APJ ag) | MOR ag counter inactive | m5-HT2A ag conf inactive
O=C(Cc1ccc(Cl)cc1)NCCS(=O)(=O)N1CCN(c2ccccc2F)CC1	none
O=C(NCC(c1ccco1)N1CCc2ccccc2C1)c1ccccc1 (centres undefined)	none
CCC(=O)NC(=S)NNC(=O)c1ccc(OC)cc1	none
Cc1csc(NC(=O)CSc2ncn(-c3ccccc3)n2)n1	m5-HT2A agonist 21 | MOR ag counter inactive | m5-HT2A ag conf inactive
c1ccc(COc2cccc(CN3CCN(c4ccccn4)CC3)c2)cc1	m5-HT2A agonist 35.9 | MOR ag counter inactive | m5-HT2A ag conf 93.2
CC1CCCN(C(=O)CSCC(=O)Nc2nc(-c3cccs3)cs2)C1 (centres undefined)	m5-HT2A agonist 15 | MOR ag counter inactive | m5-HT2A ag conf inactive
c1ccc(-c2csc(N3CCCCCC3)n2)cc1	none
O=C1CNC(=S)N1c1nc(-c2ccccc2)cs1	none
COc1ccc(C(=O)N=C2SC3CS(=O)(=O)CC3N2c2ccc(C(C)=O)cc2)cc1 (centres undefined)	m5-HT2A agonist 16 | MOR ag counter inactive | m5-HT2A ag conf inactive
O=C1CC(c2ccccc2)=NN1c1ccccc1	m5-HT2A agonist 15 (no result: APJ antagonist, APJ ag) | MOR ag counter inactive | m5-HT2A ag conf inactive
N#C/C(=C\c1c[nH]c2ccccc12)C(N)=O	none
CC(C)(C)Nc1nc2nonc2nc1NC(C)(C)C	m5-HT2A agonist 36 | MOR ag counter inactive | m5-HT2A ag conf 20
COC(=O)C(C)n1nnc2sc(-c3ccccc3)cc2c1=O (centres undefined)	m5-HT2A agonist 15.6 | MOR ag counter inactive | m5-HT2A ag conf inactive
CCOC(=O)C(=CNc1ncccc1C)C(=O)OCC	m5-HT2A agonist 22.9 | MOR ag counter inactive | m5-HT2A ag conf inactive
COc1ccc(-n2nnnc2C(c2ccnc3ccccc23)N2CCN(C/C=C/c3ccccc3)CC2)cc1 (centres undefined)	none (no result: CCR6 antagonist, APJ antagonist, APJ ag)
